What was measured:
[1] = biological target: Serine-protein kinase ATM (Homo sapiens) (UniProt Q13315); experiment: Inhibition of human recombinant ATM at 40 nM in presence of ATP by radiometric assay relative to control
How it was run: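 Panel of 327 recombinant human kinases, each assayed in vitro by radiometric activity assay in duplicate at a single inhibitor concentration per compound, chosen with reference to its ULK1 inhibition. Activity remaining was expressed as percent of vehicle control, and percent inhibition was calculated as 100 minus percent activity remaining.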

[2] = biological target: T1, Tyrosine-protein kinase ZAP-70 (Homo sapiens) (UniProt P43403); experiment: Inhibition of human recombinant ZAP70 at 40 nM in presence of ATP by radiometric assay relative to control
T1 sequence (whole entry): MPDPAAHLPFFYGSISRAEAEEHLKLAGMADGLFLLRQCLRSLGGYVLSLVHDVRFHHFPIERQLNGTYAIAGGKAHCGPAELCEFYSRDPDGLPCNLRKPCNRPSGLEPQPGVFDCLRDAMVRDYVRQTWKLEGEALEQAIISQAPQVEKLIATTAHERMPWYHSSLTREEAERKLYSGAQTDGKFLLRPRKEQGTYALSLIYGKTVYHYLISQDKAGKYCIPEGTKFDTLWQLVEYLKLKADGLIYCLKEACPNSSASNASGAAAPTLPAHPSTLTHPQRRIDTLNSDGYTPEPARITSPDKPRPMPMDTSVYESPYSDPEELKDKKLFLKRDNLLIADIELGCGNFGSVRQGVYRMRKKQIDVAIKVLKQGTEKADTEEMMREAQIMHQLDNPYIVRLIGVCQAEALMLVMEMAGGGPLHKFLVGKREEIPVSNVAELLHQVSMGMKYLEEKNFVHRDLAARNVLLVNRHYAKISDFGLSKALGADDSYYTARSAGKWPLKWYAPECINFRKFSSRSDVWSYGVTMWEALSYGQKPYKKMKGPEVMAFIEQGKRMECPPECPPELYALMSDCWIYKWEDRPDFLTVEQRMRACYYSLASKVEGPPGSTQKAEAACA

[3] = biological target: Homeodomain-interacting protein kinase 1 (Homo sapiens) (UniProt Q86Z02); experiment: Inhibition of human recombinant HIPK1 at 40 nM in presence of ATP by radiometric assay relative to control
Sequence of Homeodomain-interacting protein kinase 1 (Homo sapiens) (Q86Z02 whole entry, looked up): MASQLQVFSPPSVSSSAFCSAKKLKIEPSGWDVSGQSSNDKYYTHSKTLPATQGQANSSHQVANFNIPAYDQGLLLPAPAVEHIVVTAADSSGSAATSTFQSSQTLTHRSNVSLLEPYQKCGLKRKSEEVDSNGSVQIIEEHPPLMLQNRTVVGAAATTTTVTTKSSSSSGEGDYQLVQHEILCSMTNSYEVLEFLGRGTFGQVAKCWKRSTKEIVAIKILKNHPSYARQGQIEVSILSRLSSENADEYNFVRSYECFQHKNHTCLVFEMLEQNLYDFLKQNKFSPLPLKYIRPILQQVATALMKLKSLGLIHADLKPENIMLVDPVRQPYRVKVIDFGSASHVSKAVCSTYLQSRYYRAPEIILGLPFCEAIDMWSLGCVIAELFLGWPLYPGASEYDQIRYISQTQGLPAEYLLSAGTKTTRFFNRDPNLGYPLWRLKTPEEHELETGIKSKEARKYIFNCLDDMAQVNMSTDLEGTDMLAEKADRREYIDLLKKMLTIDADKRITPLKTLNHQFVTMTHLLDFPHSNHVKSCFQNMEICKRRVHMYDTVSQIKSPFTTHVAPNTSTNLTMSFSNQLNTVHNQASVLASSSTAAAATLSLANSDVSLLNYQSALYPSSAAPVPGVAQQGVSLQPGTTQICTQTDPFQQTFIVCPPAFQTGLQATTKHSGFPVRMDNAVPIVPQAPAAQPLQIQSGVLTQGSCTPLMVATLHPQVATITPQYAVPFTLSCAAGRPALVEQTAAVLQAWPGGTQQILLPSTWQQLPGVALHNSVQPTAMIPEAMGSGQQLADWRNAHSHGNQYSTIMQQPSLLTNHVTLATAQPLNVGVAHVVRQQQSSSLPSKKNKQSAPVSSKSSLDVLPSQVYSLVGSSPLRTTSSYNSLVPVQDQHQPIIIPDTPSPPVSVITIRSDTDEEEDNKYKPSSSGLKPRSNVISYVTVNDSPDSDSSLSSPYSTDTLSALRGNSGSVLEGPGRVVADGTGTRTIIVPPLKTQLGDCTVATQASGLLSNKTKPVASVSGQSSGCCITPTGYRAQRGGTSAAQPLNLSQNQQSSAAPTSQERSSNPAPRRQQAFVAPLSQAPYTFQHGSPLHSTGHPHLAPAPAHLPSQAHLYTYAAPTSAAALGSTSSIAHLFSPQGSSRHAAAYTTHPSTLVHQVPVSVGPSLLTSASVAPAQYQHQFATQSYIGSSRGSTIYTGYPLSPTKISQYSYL

[4] = biological target: Dual specificity protein kinase CLK3 (Homo sapiens) (UniProt P49761); experiment: Inhibition of human recombinant CLK3 at 500 nM related to control ULK1
[5] = biological target: Cyclin-dependent kinase 13 (Homo sapiens) (UniProt Q14004); experiment: Inhibition of human recombinant CHED at 500 nM related to control ULK1
Sequence of Cyclin-dependent kinase 13 (Homo sapiens) (Q14004 whole entry, looked up): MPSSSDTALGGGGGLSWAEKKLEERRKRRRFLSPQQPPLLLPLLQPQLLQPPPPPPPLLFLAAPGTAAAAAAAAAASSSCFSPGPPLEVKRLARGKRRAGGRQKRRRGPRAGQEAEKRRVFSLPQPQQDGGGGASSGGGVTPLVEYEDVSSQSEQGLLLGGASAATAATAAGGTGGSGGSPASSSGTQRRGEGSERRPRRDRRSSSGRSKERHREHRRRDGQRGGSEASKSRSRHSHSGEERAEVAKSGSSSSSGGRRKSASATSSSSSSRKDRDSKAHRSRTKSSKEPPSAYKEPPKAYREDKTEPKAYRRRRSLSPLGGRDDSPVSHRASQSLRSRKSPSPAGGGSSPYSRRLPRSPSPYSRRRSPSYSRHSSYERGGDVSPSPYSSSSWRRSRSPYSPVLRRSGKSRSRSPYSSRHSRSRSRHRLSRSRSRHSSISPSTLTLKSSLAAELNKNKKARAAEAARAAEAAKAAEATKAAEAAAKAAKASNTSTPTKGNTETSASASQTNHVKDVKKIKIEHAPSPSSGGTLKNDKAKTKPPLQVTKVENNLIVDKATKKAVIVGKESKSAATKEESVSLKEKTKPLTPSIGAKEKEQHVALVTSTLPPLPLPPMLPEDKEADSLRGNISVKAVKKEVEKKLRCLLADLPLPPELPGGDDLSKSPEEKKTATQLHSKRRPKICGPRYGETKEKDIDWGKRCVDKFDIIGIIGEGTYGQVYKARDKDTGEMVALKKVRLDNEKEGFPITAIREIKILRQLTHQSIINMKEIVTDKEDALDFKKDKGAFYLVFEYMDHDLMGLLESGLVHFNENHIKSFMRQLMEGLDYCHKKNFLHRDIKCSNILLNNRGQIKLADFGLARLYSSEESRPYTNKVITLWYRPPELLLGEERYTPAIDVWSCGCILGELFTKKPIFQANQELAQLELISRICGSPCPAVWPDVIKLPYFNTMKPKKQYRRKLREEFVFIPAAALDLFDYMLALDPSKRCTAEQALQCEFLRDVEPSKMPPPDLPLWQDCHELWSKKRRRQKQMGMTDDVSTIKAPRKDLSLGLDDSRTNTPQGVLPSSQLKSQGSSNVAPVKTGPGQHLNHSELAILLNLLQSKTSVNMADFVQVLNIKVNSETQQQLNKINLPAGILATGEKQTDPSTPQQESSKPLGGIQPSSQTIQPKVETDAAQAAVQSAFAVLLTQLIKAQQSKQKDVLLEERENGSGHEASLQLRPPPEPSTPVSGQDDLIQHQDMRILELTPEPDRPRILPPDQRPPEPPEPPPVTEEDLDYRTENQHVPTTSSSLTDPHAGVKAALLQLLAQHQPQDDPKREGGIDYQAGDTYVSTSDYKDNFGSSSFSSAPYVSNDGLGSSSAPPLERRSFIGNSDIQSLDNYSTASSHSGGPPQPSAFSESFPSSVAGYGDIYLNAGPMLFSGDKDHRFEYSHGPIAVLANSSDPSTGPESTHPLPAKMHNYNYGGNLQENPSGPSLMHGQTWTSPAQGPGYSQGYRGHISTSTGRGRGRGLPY

[6] = biological target: Serine/threonine-protein kinase D2 (Homo sapiens) (UniProt Q9BZL6); experiment: Inhibition of human recombinant PKD2 at 500 nM in presence of ATP by radiometric assay relative to control
Sequence of Serine/threonine-protein kinase D2 (Homo sapiens) (Q9BZL6 whole entry, looked up): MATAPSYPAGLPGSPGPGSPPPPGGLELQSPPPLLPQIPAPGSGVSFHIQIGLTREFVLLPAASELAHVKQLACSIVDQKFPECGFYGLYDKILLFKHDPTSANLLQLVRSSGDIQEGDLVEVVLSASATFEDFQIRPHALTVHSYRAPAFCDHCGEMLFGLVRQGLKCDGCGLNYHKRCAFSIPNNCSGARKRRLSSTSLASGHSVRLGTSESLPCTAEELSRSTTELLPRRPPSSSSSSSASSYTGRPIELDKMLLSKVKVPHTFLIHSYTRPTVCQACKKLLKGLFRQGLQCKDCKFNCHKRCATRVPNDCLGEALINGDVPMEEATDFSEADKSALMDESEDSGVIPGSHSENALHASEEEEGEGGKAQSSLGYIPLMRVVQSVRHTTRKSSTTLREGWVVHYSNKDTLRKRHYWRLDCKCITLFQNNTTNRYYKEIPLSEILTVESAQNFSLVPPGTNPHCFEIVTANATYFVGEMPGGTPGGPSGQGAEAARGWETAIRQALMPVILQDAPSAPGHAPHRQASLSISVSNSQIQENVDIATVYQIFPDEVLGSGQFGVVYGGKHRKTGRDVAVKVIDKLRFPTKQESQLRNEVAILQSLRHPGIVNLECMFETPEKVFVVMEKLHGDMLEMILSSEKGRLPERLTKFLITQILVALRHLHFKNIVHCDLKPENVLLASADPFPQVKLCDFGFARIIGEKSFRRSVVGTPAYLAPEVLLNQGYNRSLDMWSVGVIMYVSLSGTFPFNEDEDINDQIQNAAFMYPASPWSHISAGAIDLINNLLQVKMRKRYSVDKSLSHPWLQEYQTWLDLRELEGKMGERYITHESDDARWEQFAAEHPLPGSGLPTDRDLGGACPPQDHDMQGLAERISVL

[7] = biological target: Ribosomal protein S6 kinase alpha-3 (Homo sapiens) (UniProt P51812); experiment: Inhibition of human recombinant RSK2 at 500 nM related to control ULK1
[8] = biological target: Non-receptor tyrosine-protein kinase TYK2 (Homo sapiens) (UniProt P29597); experiment: Inhibition of human recombinant TYK2 at 15 nM in presence of ATP by radiometric assay relative to control
[9] = biological target: Serine/threonine-protein kinase MRCK alpha (Homo sapiens) (UniProt Q5VT25); experiment: Inhibition of human recombinant MRCKa at 15 nM related to control ULK1
[10] = biological target: T2, Homeodomain-interacting protein kinase 4 (Homo sapiens) (UniProt Q8NE63); experiment: Inhibition of human recombinant HIPK4 at 15 nM in presence of ATP by radiometric assay relative to control
T2 sequence (whole entry): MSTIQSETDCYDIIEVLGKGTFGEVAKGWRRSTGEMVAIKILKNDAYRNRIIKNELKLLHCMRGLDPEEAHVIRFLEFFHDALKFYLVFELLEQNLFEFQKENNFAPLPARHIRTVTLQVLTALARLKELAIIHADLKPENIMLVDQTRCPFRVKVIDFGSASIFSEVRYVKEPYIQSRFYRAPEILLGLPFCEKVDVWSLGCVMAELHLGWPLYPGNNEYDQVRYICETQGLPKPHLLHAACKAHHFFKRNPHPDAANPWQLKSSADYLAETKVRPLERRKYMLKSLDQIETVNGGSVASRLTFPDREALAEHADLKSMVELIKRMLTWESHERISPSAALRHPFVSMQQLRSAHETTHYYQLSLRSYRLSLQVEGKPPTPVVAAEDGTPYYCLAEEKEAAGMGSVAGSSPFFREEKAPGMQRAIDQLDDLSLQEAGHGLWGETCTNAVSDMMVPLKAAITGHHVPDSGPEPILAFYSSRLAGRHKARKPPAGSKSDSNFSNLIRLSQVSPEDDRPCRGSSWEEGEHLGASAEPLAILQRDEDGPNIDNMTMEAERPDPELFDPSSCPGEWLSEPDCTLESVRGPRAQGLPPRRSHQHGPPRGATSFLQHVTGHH

[11] = biological target: Serine/threonine-protein kinase 33 (Homo sapiens) (UniProt Q9BYT3); experiment: Inhibition of human recombinant STK33 at 15 nM related to control ULK1
Sequence of Serine/threonine-protein kinase 33 (Homo sapiens) (Q9BYT3 whole entry, looked up): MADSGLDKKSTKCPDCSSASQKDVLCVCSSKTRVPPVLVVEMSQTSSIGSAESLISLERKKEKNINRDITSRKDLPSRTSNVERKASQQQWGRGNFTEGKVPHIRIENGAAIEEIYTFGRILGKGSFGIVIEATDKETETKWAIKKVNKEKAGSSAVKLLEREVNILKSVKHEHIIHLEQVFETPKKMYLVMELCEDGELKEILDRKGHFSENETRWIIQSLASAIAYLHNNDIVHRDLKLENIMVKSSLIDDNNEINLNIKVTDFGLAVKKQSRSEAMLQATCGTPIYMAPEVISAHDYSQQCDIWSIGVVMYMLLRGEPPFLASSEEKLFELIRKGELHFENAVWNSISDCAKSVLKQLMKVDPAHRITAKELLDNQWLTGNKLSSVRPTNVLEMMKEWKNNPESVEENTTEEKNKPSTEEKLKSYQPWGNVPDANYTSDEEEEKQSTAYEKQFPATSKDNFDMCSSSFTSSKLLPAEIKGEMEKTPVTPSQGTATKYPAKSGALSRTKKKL

[12] = biological target: 3-phosphoinositide-dependent protein kinase 1 (Homo sapiens) (UniProt O15530); experiment: Inhibition of human recombinant PDK1 at 15 nM in presence of ATP by radiometric assay relative to control
Sequence of 3-phosphoinositide-dependent protein kinase 1 (Homo sapiens) (O15530 whole entry, looked up): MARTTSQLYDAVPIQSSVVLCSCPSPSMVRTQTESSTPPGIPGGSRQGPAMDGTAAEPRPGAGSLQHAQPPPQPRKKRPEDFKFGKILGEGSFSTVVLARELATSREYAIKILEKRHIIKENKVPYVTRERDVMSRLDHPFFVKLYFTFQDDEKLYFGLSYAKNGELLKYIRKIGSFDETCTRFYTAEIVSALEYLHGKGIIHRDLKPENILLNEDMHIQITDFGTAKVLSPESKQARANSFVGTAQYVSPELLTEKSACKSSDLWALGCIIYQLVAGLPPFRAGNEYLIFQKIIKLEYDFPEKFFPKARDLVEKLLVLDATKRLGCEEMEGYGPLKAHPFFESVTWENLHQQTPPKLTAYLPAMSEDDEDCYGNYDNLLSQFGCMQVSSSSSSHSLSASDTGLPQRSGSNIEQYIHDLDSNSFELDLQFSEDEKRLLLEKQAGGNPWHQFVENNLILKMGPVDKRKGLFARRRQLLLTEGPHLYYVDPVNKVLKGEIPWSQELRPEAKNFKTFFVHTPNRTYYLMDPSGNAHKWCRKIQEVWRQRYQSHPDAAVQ

O=C(N[C@@H](C1CC1)C(F)(F)F)c1cc(-c2cnn3cc(-c4ccc(F)cc4)cnc23)cs1
inhibition [1]: 5%
inhibition [2]: 0%
inhibition [3]: 0%

CNC(=O)c1ccccc1Oc1nc(Nc2cc(OC)c(OC)c(OC)c2)ncc1Br
fold change (FC) [4]: 0
fold change (FC) [5]: 0
inhibition [6]: 12%
fold change (FC) [7]: 0.5

CC(C)[C@H](NC(=O)c1cc(-c2cnn3cc(-c4ccc(OCCN5CCCCC5)cc4)cnc23)cs1)C(F)(F)F
inhibition [8]: 2%
fold change (FC) [9]: 0.13
inhibition [10]: 0%
fold change (FC) [11]: 0.18
inhibition [12]: 6%

From ChEMBL document CHEMBL5653631, “A Potent and Selective ULK1 Inhibitor Suppresses Autophagy and Sensitizes Cancer Cells to Nutrient Stress” (iScience, 2018)
